Screens as filed in PubChem BioAssay.
A selection: hits, their analogues and other compounds. The true share with any hit is near 1.9%.
SUMO1 PPI mod = modulators of SUMO1 protein-protein interactions, primary screen, biochemical, uHTS. hit rate 0.33% among 360,000. inhibition, % at 20 µM. SUMO1 binding to a labelled peptide, TR-FRET, 1 h. Small ubiquitin-related modifier 1 (Homo sapiens), P63165; in the data active = inhibition above about 37%
Target sequence (P63165 whole entry, looked up): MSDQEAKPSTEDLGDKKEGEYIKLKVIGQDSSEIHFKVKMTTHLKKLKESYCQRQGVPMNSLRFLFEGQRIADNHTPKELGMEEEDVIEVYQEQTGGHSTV
STEP block = STEP phosphatase inhibitors, primary screen, biochemical, fluorescence intensity, uHTS; Tyrosine-protein phosphatase non-receptor type 5 (Homo sapiens), P54829; recombinant STEP, OMFP fluorogenic substrate; inhibition, % at 20 µM; hit rate 0.25% among 360,000; AID 588621, 2011;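 active = inhibition at 20 µM, scaled per plate between control wells, above about 37%, limit read from the data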;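 note: 0% = DMSO with enzyme and substrate and 100% = substrate only without enzyme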
Target sequence (P54829 whole entry, looked up): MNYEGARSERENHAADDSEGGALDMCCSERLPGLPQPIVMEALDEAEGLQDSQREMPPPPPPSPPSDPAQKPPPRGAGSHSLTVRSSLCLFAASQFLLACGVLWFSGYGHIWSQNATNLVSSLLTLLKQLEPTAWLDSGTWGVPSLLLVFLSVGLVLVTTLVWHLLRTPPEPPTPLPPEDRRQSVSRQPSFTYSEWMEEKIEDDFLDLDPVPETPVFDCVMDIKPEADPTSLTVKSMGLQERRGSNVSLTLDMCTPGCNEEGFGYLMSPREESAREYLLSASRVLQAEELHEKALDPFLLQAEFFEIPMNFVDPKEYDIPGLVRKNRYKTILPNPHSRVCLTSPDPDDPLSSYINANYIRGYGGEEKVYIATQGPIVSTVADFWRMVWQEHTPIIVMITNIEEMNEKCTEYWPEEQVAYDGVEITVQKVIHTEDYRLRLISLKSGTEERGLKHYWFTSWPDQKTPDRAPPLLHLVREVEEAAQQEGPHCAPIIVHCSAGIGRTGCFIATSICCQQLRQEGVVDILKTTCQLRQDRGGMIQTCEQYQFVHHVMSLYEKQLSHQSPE
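System: STEP (striatal-enriched tyrosine phosphatase) enzyme, cell-free; medium: Bis-Tris pH 6.0 buffer with DTT, detergent; dosing: 20 µM, 1% DMSO; times: reaction 20 min, ambient temperature; detection: fluorescence, 480/540 nm; read-out basis: normalized % inhibition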
Scp-1 inhibitor = Scp-1 phosphatase inhibitors, primary screen, biochemical, colorimetric, uHTS. Carboxy-terminal domain RNA polymerase II polypeptide A small phosphatase 1 (Homo …. Recombinant Scp1, phosphopeptide, malachite green phosphate absorbance. inhibition, % at 20 µM. hit rate 0.88% among 340,000. AID 493091, 2011;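 active = inhibition above about 50% at 20 µM, limit read from the data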;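 note: plate controls were DMSO wells with enzyme for no effect and wells lacking enzyme for full effect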
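System: truncated SCP-1 phosphatase (76-261aa); medium: Tris acetate buffer pH 5.5 with MgCl2 and Tween-20; incubation: 45 min room-temperature reaction, 5 min colour, 30 min stabiliser; compound: single 20 µM dose, 1% DMSO; reagent: Phosphorylated 17-residue peptide substrate; read-out: % inhibition at 20 µM; technique: colorimetric free-phosphate detection, absorbance 630 nm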
FAS TE block = FAS thioesterase domain inhibitors, primary screen, biochemical, fluorescence intensity, uHTS; recombinant FAS-TE, OMFH fluorogenic substrate, fluorescence endpoint; inhibition, % at 15 µM; hit rate 0.67% among 360,000; Fatty acid synthase (Homo sapiens), P49327; AID 602261, 2012;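 active = compounds whose normalised, plate-corrected inhibition of enzyme fluorescence in the single-dose primary screen is 50% or more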;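 note: 0% = DMSO with enzyme and 100% = substrate without enzyme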
LMPTP inh = LMPTP phosphatase inhibitors, primary screen, biochemical, fluorescence intensity, uHTS | hit rate 0.22% among 360,000 | inhibition, % at 20 µM | recombinant LMPTP-A, OMFP fluorogenic substrate | AID 651560, 2012 | Low molecular weight phosphotyrosine protein phosphatase (Homo sapiens), P24666;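 active = compounds that cut the enzyme signal by at least half of the control window in the single-dose screen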;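 note: plate controls were DMSO wells with enzyme plus substrate for no effect and substrate without enzyme for full effect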
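Test system: LMPTP-A phosphatase enzyme; input: 0.625 nM LMPTP-A final; reagent: OMFP substrate, 400 µM final; compound dosing: 20 µM single dose, 3% DMSO; incubation: 50 min dark incubation at room temperature; measured by: endpoint fluorescence intensity from OMFP dephosphorylation; measure: % inhibition relative to no-enzyme and uninhibited control wells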
FAS-TE inh conf = FAS thioesterase domain inhibitors, confirmation, biochemical, fluorescence intensity, single concentration. inhibition, % at 15 µM. shares compounds with FAS TE block. hit rate 45% among 2,300. recombinant FAS-TE, OMFH fluorogenic substrate;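 active = compounds inhibiting the enzyme by at least 50% at 15 µM in any one of the replicates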;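 note: 0% = enzyme with DMSO only and 100% = wells lacking enzyme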
* marks the source's active call; other numbers are inactive results; . = not tested or not shown.

SMILES	SUMO1 PPI mod	STEP block	Scp-1 inhibitor	FAS TE block	LMPTP inh	FAS-TE inh conf
COc1ccc(S(=O)(=O)N(C(=O)c2ccco2)c2cc3sc(=O)oc3c3ccccc23)cc1	8	1	-10	90*	1	33
COc1ccc(N=C2C(=Nc3ccc(OC)cc3)N(c3ccc(N(C)C)cc3)C(=S)N2c2ccc(OC)cc2)cc1	-21	3	9	80*	4	25
CC(C)C(NC(=O)c1ccc(F)cc1)C(=O)NCC1CCCO1 (configuration not stated)	0	-1	-3	-7	-3	.
C[C@@H](c1ccccc1)N1C[C@@H](COCc2ccccc2)Oc2cc(N3CC[C@@H](N(C)C)C3)ccc2S1(=O)=O	-47	.	.	25	-3	.
CC(=O)N(c1ccc2oc(=O)sc2c1)S(=O)(=O)c1ccccc1	4	0	-9	5	-1	.
O=C(CN1C(=O)S/C(=C/c2cccn2-c2ccc(O)cc2)C1=O)N1CCCC1	-15	1	-1	-2	0	.
Cc1nc(/N=C(\N)NC(=O)N2c3ccccc3Sc3ccccc32)nc2ccccc12	-2	1	19	68*	2	16
CS(=O)(=O)c1ccc2nc(NC(=O)c3cc(-c4ccccc4)nn3-c3ccccc3)sc2c1	23	0	-5	86*	0	12
Cc1ccc(S(=O)(=O)NN=C2CCC(C(C)(C)C)CC2)cc1[N+](=O)[O-] (configuration not stated)	-11	-3	-2	67*	-1	47*
COCC(=O)N1CCCC(C(=O)c2ccc(-c3ccccc3)c(F)c2)C1 (configuration not stated)	-2	4	-6	-2	0	.
COc1ccc2[nH]c3c(c2c1)CCN1C(=O)C(CC(=O)NC(C)(C)C)C[C@H](C(=O)N2CCOCC2)[C@@]31CCC1CCCC1 (some centres not stated)	-3	-1	4	53*	0	69*
CN(CC(=O)Nc1ccc(S(=O)(=O)N(C)C)cc1)Cc1ccc(C(F)(F)F)cc1	25	0	-9	53*	1	40
COc1ccc(/C=C/C(=O)c2ccc3ccccc3c2O)cc1CN1CCOCC1	-4	2	-4	-5	1	.
COc1ccc(C(=O)NCc2nnc(SC)n2Cc2ccccc2)cc1	0	-2	2	-3	0	.
CCn1ncc(Cl)c1C(=O)NC(C)c1ccccc1 (configuration not stated)	-2	1	0	-10	0	.
CCNC(=O)C1CCCN(C(=O)c2ccc(C#N)cc2)CC1 (configuration not stated)	-2	-1	.	-10	-1	.
COC(=O)[C@]1(Cc2ccccc2)N[C@H](c2ccc(-c3cccc(Cl)c3)cc2)[C@@H]2C(=O)N(C)C(=O)[C@@H]21	1	2	-4	91*	3	21
CCc1cccc(NC(=O)c2cccc3c2C(=O)N(C2CCCCC2)C3)c1	-2	1	-14	26	6	.
O=C(/C=C/c1cccc([N+](=O)[O-])c1)NCCSc1ccccc1	-21	-1	-12	69*	2	80*
Cc1ccc(CNC(=O)CCSCc2ccccc2F)cc1	-3	2	-13	4	1	.
Cc1cccc(C(=O)NCCC(=O)Nc2ccc(F)c([N+](=O)[O-])c2)c1	-31	-1	4	54*	2	68*
Cc1onc(-c2ccccc2)c1C(=O)Nc1nnc(CC(C)C)s1	3	0	-1	-6	-1	.
O=C(COC(=O)c1cc(S(=O)(=O)N2CCCC2)ccc1O)Nc1ccc(SC(F)F)cc1	9	3	-10	5	2	.
COC(=O)c1ccc(Cn2c(C)c(C(=O)Nc3cccc(Oc4ccccc4)c3)sc2=O)o1	36	-1	.	24	2	.
O=C(Nc1cccc(Oc2ccc(C(=O)O)c(C(=O)O)c2)c1)c1ccc(-c2ccccc2)cc1	22	35	20	-12	8	.
SMILES	SUMO1 PPI mod	STEP block	Scp-1 inhibitor	FAS TE block	LMPTP inh	FAS-TE inh conf
Cc1ccc([N+](=O)[O-])cc1NC(=O)C(Sc1ccccc1)c1ccccc1 (configuration not stated)	-4	4	-10	82*	1	85*
CCOc1ccc(S(=O)(=O)N(C(=O)c2ccco2)c2cc3sc(=O)oc3c3ccccc23)cc1	6	2	-16	51*	2	32
CNC(=S)N(Cc1cccs1)Cc1cc2cc(OC)ccc2[nH]c1=O	5	-2	-1	-1	0	.
CN(Cc1ccccc1)C(=O)c1ccc(NC(=O)Cc2ccc(NC(=O)C3CCN(S(=O)(=O)c4cccc([N+](=O)[O-])c4)CC3)cc2)cc1	-7	-2	-23	68*	1	19
O=C1S/C(=C\c2ccc(O)c([N+](=O)[O-])c2)C(=O)N1c1ccccc1Cl	-15	6	-8	18	-10	.
O=C1NC(=Nc2ccccc2)S/C1=C/c1cccnc1	-16	10	39	-1	3	.
C[N+]1(CC(=O)OC2CCCCCCCCCCC2)CCCC1	-2	3	8	2	0	.
Cc1ccc(C(=O)O)cc1NC(=S)NCCc1ccccc1	4	8	-5	-5	-1	.
COc1ccc(CCNC(=O)c2ccc3ccccc3n2)cc1	-8	1	1	9	1	.
Cc1cc(C)n(CCNC(=O)c2ccc3c(c2)OCO3)n1	7	0	-1	-2	0	.
COc1ccccc1N1CCN(C(=O)c2ccc(Cn3c(=S)[nH]c4cc5c(cc4c3=O)OCO5)cc2)CC1	2	-6	-12	53*	1	2
O=C(OCc1ccc([N+](=O)[O-])cc1)C1CCN(S(=O)(=O)c2ccccc2)CC1	8	4	-20	60*	1	60*
CN(CCc1ccccc1)C(=O)c1ccc(NC(=O)Cc2ccc(NC(=O)C3CCCN(S(=O)(=O)c4cccc([N+](=O)[O-])c4)C3)cc2)cc1 (configuration not stated)	-7	-1	-20	72*	1	22
CCOC1=C2[C@H]([C@H]3C(=O)N(c4ccccc4)C(=O)[C@H]3C1)[C@@H](C(C)C)N(S(=O)(=O)c1ccc(C)cc1)[C@H]2c1ccccc1	-1	3	.	58*	1	21
O=C(CN1C(=O)NC2(CCCCCC2)C1=O)Nc1ccc(Cl)c([N+](=O)[O-])c1	-28	-2	0	58*	0	70*
